Measurements from ChEMBL document CHEMBL2177000, “Pharmacokinetic optimization of class-selective histone deacetylase inhibitors and identification of associated candidate predictive biomarkers of hepatocellular carcinoma tumor response” (J Med Chem, 2012).
The source made the active and inactive calls. The rule behind the calls is not given here.

Experiments:
[1] = tested on: Mus musculus; experiment: Tmax in BALB/C mouse at 10 mg/kg, po or 2 mg/kg, iv by LC-MS/MS method; type: ADME, organism-based; settings: in vivo
Method in brief: (§1)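 Single-dose PK: iv bolus 2 mg/kg in 5% DMSO/40% PEG400/55% saline and/or oral gavage 10 mg/kg as 0.445% microcrystalline cellulose microsuspension; BALB/C nude mice (15−20 g, N = 16 per arm) or male Sprague−Dawley rats (250 ± 20 g, N = 3). Blood at eight (po) or nine (iv) time points into sodium heparin, plasma by LC-MS/MS, noncompartmental analysis.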

[2] = Antitumor activity against treatment responding human hepatocellular carcinoma patient tumor xenografted in BALB/C mouse assessed as tumor growth inhibition at 100 mg/kg, po administered every other day for 4 weeks; type: functional; settings: 672 h, read-out: TGI
Method in brief: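 Tumor fragments (3×3×3 mm3) from HCC patients implanted subcutaneously in right flank of female BALB/c nu/nu mice (6−7 weeks). At about 200 (150−250) mm3, randomized (n = 10 per arm); Q2D PO 100 mpk in 15% Kleptose pH 4.5 tartaric buffer, about four weeks; caliper tumor volume three times weekly.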

[3] = tested on: SGC-7901; type: functional, Homo sapiens
[4] = tested on: SMMC-7721; experiment: Induction of apoptosis in human SMMC-7721 cells assessed as early apoptotic cell level at 5 uM incubated for 48 hrs by FITC/Annexin V staining based flow cytometry (reference value: 2.61%)
[5] = tested on: Mus musculus; experiment: Up-regulation of CDKN2A gene expression in human hepatocellular carcinoma patient tumor xenografted in BALB/C mouse at 100 mg/kg, po administered every other day for 4 weeks by […]; type: functional, organism-based; parameters: dose 100 mg/kg
Method in brief: (§2)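 Patient HCC tumor fragments (3 × 3 × 3 mm3) implanted subcutaneously in female BALB/c nu/nu mice; at ~200 (150−250) mm3 dosed orally Q2D 100 mpk in 15% Kleptose pH 4.5 tartaric buffer for about four weeks. Tumor RNA (TRIzol, DNase I) run on 22-gene qRT-PCR array, normalized to GAPDH/β-glucuronidase by ΔCt, fold change versus day 0.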

[6] = tested on: Mus musculus; experiment: Up-regulation of CDH1 gene expression in human hepatocellular carcinoma patient tumor xenografted in BALB/C mouse at 100 mg/kg, po administered every other day for 4 weeks by […]; type: functional, organism-based; parameters: dose 100 mg/kg; method in brief: as §2
[7] = tested on: Mus musculus; experiment: Inhibition of Class 1 histone deacetylase in treatment non-responding human hepatocellular carcinoma patient tumor xenografted in BALB/C mouse assessed as induction of histone H3 acetylation at 100 mg/kg, po administered every other day for 4 weeks by immunohistochemistry; type: functional, organism-based; parameters: dose 100 mg/kg
Method in brief: (§3)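 Patient-derived HCC xenografts in female nude mice given 100 mpk Q2D PO (15% Kleptose, pH 4.5 tartaric buffer); single dose on last day, tumors harvested 0 to 24 h post-dose. Paraffin sections, citrate pH 6.0 antigen retrieval, anti-Ac-H3 (Lys9) 1:200 overnight 4 °C, HRP/DAB; scored 0−3 independently by two pathologists.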

[8] = tested on: Mus musculus; experiment: Up-regulation of CTGF gene expression in human hepatocellular carcinoma patient tumor xenografted in BALB/C mouse at 100 mg/kg, po administered every other day for 4 weeks by […]; type: functional, organism-based; parameters: dose 100 mg/kg; method in brief: as §2
[9] = tested on: SGC-7901; experiment: Induction of cell cycle arrest in human SGC7901 cells assessed as reduction in accumulation at S phase incubated for 24 hrs by flow cytometry; type: functional, cell-based
Method in brief: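 SGC-7901 cells (1 × 10^5, about 50% confluent) treated 24 h with a concentration series; fixed in chilled 70% ethanol 1 h at 4 °C, stained 1 h at room temperature with propidium iodide (50 μg/mL) plus RNase A and 0.05% Triton X-100; analysed by flow cytometry.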

[10] = tested on: Mus musculus; experiment: Up-regulation of SOCS1 gene expression in human hepatocellular carcinoma patient tumor xenografted in BALB/C mouse at 100 mg/kg, po administered every other day for 4 weeks by […]; type: functional, organism-based; parameters: dose 100 mg/kg; method in brief: as §2
[11] = tested on: Mus musculus; experiment: Up-regulation of CCND2 gene expression in human hepatocellular carcinoma patient tumor xenografted in BALB/C mouse at 100 mg/kg, po administered every other day for 4 weeks by […]; type: functional, organism-based; parameters: dose 100 mg/kg; method in brief: as §2
[12] = tested on: Mus musculus; experiment: Up-regulation of CEBPA gene expression in human hepatocellular carcinoma patient tumor xenografted in BALB/C mouse at 100 mg/kg, po administered every other day for 4 weeks by […]; type: functional, organism-based; parameters: dose 100 mg/kg; method in brief: as §2
[13] = tested on: Mus musculus; experiment: Up-regulation of TIMP3 gene expression in human hepatocellular carcinoma patient tumor xenografted in BALB/C mouse at 100 mg/kg, po administered every other day for 4 weeks by […]; type: functional, organism-based; parameters: dose 100 mg/kg; method in brief: as §2
[14] = tested on: Mus musculus; experiment: Up-regulation of CACNA1G gene expression in human hepatocellular carcinoma patient tumor xenografted in BALB/C mouse at 100 mg/kg, po administered every other day for 4 weeks by […]; type: functional, organism-based; parameters: dose 100 mg/kg; method in brief: as §2
[15] = tested on: Mus musculus; experiment: Down-regulation of WNT5A gene expression in human hepatocellular carcinoma patient tumor xenografted in BALB/C mouse at 100 mg/kg, po administered every other day for 4 weeks by […]; type: functional, organism-based; parameters: dose 100 mg/kg
Method in brief: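 Patient-derived HCC xenografts dosed 100 mpk Q2D PO; tumor total RNA (TRIzol, DNase I treated, column-purified) run on a customized 22-gene qRT-PCR array; ΔCt against mean of GAPDH and β-glucuronidase, fold-change relative to day 0 (pre-treatment).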

[16] = tested on: Mus musculus; experiment: Inhibition of Class 1 histone deacetylase in treatment responding human hepatocellular carcinoma patient tumor xenografted in BALB/C mouse assessed as induction of histone H3 acetylation at 100 mg/kg, po administered every other day for 4 weeks by immunohistochemistry; type: functional, organism-based; parameters: dose 100 mg/kg; method in brief: as §3
[17] = tested on: SGC-7901; experiment: Inhibition of Class 1 histone deacetylase in human SGC7901 cells assessed as […] at 0.6 to 5 uM incubated for 24 hrs by Western blot method; type: cell-based
Method in brief: (§4)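 SGC-7901 cells (1 × 10^6) seeded overnight, treated 24 h at indicated concentrations; lysed on ice with protease inhibitor, 15 000 g supernatant; 30 μg protein by SDS-PAGE, nitrocellulose, antibody probing for acetylated histone H3 and p21, ECL detection.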

[18] = tested on: SGC-7901; experiment: Inhibition of Class 1 histone deacetylase in human SGC7901 cells assessed as histone H3 acetylation at 0.6 to 5 uM incubated for 24 hrs by Western blot method; type: cell-based; method in brief: as §4
[19] = tested on: Mus musculus; experiment: Up-regulation of FN1 gene expression in human hepatocellular carcinoma patient tumor xenografted in BALB/C mouse at 100 mg/kg, po administered every other day for 4 weeks by […]; type: functional, organism-based; parameters: dose 100 mg/kg; method in brief: as §2
[20] = Clearance in human liver microsomes at 1 uM incubated for 10 mins by LC-MS/MS method; type: ADME, Microsome
Method in brief: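 Liver microsomes (human or mouse, 0.5 mg/mL) in 100 mM potassium phosphate pH 7.4 with 1 μM compound, prewarmed 10 min at 37 °C, started with NADPH (10 mM); stopped at 0, 3, 6, 9, 15, 30 min with ice-cold methanol containing tolbutamide internal standard; LC-MS/MS. Hepatic clearance (mL/min/kg) calculated from intrinsic clearance.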

[21] = target: Voltage-gated inwardly rectifying potassium channel KCNH2 (Homo sapiens, UniProt Q12809); experiment: Inhibition of human ERG expressed in CHO cells by patch clamp method; type: cell-based
Voltage-gated inwardly rectifying potassium channel KCNH2, sequence (Q12809 whole entry): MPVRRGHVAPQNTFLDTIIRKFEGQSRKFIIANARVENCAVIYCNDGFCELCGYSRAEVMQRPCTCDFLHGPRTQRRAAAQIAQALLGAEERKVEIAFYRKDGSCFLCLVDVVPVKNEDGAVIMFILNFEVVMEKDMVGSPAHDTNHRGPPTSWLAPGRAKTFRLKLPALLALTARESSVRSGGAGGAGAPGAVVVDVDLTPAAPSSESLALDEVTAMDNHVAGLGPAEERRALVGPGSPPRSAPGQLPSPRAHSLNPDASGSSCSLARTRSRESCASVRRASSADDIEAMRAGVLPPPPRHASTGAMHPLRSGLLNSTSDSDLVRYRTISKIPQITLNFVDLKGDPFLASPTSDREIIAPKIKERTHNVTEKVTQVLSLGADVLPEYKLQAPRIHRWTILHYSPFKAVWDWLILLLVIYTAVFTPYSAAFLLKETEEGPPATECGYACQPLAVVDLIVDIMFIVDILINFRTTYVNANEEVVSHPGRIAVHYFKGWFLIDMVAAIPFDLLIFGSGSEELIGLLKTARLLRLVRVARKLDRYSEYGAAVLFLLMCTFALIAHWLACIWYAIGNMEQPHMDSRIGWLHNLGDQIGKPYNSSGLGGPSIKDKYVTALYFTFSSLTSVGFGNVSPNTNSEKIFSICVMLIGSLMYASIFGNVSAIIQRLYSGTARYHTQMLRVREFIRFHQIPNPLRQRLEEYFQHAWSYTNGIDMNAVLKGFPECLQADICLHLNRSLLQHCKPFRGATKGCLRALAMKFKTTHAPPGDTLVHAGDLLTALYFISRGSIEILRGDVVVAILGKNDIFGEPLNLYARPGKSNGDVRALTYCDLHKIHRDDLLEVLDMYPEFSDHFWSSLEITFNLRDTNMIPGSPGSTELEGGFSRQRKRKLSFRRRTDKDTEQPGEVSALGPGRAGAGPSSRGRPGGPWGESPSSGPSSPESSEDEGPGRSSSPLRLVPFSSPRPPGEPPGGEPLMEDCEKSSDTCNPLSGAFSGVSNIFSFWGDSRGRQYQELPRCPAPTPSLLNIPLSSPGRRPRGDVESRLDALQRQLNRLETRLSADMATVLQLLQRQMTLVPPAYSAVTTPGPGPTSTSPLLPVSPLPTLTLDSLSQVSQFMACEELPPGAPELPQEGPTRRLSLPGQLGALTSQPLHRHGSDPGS

[22] = Volume of distribution at steady state in BALB/C mouse at 10 mg/kg, po or 2 mg/kg, iv by LC-MS/MS method; type: ADME, organism-based; parameters: unit not given here; settings: in vivo, read-out: Vdss; method in brief: as §1

With `CN1C[C@H](C(=O)Nc2ccc(Cl)cc2)[C@@H](c2ccc(/C=C/C(=O)Nc3ccccc3N)cc2)C1` [listing 1 of 2 here] the Tmax [1] was 15 min, the inhibition in vivo at 100 mg/kg [2] was 50% and the GI90 [3] was 1.4 µM. For the same compound, the Activity [4] was 3.56%.
In the case of `CN1C[C@H](C(=O)Nc2ccc(Cl)cc2)[C@@H](c2ccc(/C=C/C(=O)Nc3ccccc3N)cc2)C1` [listing 2 of 2 here], the Activity [5] is reported as “inactive”, the Activity [6] is reported as “inactive” and the inhibition [7] is reported as “inactive”. The Activity [8] was “Active”, the Activity [9] was “Dose-dependent effect” and the Activity [10] was “Active”. For the same compound, the Activity [11] was “Active”, the Activity [12] was “Active” and the Activity [13] was “Active”. The Activity [14] was “Active”, the Activity [15] was “Active” and the inhibition [16] was “Active”. The inhibition [17] was “Dose-dependent effect”, the inhibition [18] was “Dose-dependent effect” and the Activity [19] was “Active”.
With `CN1C[C@H](C(=O)Nc2ccc(Cl)cc2)[C@@H](c2ccc(/C=C/C(=O)Nc3ccccc3N)cc2F)C1` (racemic) the CLhep predicted at 1 µM [20] was 14 mL/min/kg, the IC50 [21] was 7 µM and the Vd [22] was 3.
